{"source": "ChEMBL document CHEMBL1145020", "about": "“Synthesis and structure-activity relationships of 6,7-disubstituted 4-anilinoquinoline-3-carbonitriles. The design of an orally active, irreversible inhibitor of the tyrosine kinase activity of the epidermal growth factor receptor (EGFR) and the human epidermal growth factor receptor-2 (HER-2)” (J Med Chem, 2003)", "note": "pIC50: −log10 of the molar value."}
{"test_system": "A-431", "assay": "Concentration required to inhibit growth of human carcinoma epidermoid (A431) cell line", "format": "functional, cell-based", "details": "not given"}
{"compound": "CC(C)N(CC#CC(=O)Nc1ccc2ncc(C#N)c(Nc3cccc(Br)c3)c2c1)C(C)C", "pIC50": 6.85}
{"compound": "COCC#CC(=O)Nc1ccc2ncc(C#N)c(Nc3cccc(Br)c3)c2c1", "pIC50": 6.55}
{"compound": "CCCN(CC#CC(=O)Nc1ccc2ncc(C#N)c(Nc3cccc(Br)c3)c2c1)CCC", "pIC50": 6.62}
{"compound": "COCCOCC#CC(=O)Nc1ccc2ncc(C#N)c(Nc3cccc(Br)c3)c2c1", "pIC50": 6.57}
{"compound": "CC#CC(=O)Nc1cc2c(Nc3cccc(Br)c3)c(C#N)cnc2cc1OC", "pIC50": 5.29}
{"compound": "COc1cc2ncc(C#N)c(Nc3cccc(Br)c3)c2cc1NC(=O)C#CCN(C)C", "pIC50": 6.96}
{"compound": "COc1cc(NC(=O)/C=C/CN(C)C)cc2c(Nc3cccc(Br)c3)c(C#N)cnc12", "pIC50": 5.60}
{"compound": "C=C(CN(C)C)C(=O)Nc1cc2c(Nc3ccc(F)c(Cl)c3)c(C#N)cnc2cc1OCC", "pIC50": 6.74}
{"compound": "COC[C@@H]1CCCN1CC#CC(=O)Nc1ccc2ncc(C#N)c(Nc3cccc(Br)c3)c2c1", "pIC50": 5.92}
{"compound": "COc1cc2ncc(C#N)c(Nc3cccc(Br)c3)c2cc1NC(=O)/C=C/CN(C)C", "pIC50": 6.85}
{"compound": "C=CC(=O)Nc1ccc2ncc(C#N)c(Nc3cccc(Br)c3)c2c1", "pIC50": 6.44}
{"compound": "CC#CC(=O)Nc1ccc2ncc(C#N)c(Nc3cccc(Br)c3)c2c1", "pIC50": 5.30}
{"compound": "CN(C)C/C=C/C(=O)Nc1ccc2ncc(C#N)c(Nc3cccc(Br)c3)c2c1", "pIC50": 6.35}
{"compound": "CN(C)C/C=C/C(=O)Nc1ccc2ncc(C#N)c(Nc3ccc(F)c(Cl)c3)c2c1", "pIC50": 6.82}
{"compound": "C=CC(=O)Nc1cc2c(Nc3cccc(Br)c3)c(C#N)cnc2cc1OC", "pIC50": 6.51}
{"compound": "COCC#CC(=O)Nc1cc2c(Nc3cccc(Br)c3)c(C#N)cnc2cc1OC", "pIC50": 6.14}
{"target": "Receptor tyrosine-protein kinase erbB-2 (Homo sapiens, UniProt P04626)", "sequence (P04626 whole entry, the tested form may be a part)": "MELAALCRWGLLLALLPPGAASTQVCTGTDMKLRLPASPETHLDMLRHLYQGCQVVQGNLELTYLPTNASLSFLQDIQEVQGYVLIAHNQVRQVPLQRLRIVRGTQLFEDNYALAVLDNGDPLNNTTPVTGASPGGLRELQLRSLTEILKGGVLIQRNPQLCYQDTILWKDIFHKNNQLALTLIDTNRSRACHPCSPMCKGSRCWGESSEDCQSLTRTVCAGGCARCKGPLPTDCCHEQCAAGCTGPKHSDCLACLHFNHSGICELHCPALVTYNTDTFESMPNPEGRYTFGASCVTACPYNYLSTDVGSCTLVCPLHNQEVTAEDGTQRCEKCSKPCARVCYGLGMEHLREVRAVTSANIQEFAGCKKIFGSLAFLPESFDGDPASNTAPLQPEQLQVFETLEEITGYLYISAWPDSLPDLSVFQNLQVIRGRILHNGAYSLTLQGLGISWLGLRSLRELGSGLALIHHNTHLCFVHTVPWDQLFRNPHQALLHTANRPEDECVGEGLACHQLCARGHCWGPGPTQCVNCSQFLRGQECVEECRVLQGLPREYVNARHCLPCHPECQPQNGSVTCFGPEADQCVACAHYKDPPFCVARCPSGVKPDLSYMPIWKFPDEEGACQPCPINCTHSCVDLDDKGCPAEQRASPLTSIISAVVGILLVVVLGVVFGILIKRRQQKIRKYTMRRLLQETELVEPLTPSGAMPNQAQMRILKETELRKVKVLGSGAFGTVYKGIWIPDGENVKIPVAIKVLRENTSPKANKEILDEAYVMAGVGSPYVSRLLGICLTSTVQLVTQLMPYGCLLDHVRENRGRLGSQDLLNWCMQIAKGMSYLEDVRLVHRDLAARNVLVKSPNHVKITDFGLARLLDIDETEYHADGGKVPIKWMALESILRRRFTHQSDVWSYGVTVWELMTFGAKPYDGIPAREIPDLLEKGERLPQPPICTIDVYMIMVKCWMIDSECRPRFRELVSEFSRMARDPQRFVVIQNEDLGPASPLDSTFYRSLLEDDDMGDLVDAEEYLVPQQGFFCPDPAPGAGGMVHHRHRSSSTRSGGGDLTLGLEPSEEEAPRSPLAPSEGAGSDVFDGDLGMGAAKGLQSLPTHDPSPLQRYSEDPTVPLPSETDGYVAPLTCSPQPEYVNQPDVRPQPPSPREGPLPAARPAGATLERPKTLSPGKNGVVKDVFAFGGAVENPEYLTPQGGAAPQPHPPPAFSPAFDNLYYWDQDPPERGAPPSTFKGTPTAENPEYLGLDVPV", "assay": "Concentration required to inhibit autophosphorylation of cytoplasmic domain of human epidermal growth factor receptor-2", "details": "not given"}
{"compound": "CC(C)N(CC#CC(=O)Nc1ccc2ncc(C#N)c(Nc3cccc(Br)c3)c2c1)C(C)C", "pIC50": 6.49}
{"compound": "COCC#CC(=O)Nc1ccc2ncc(C#N)c(Nc3cccc(Br)c3)c2c1", "pIC50": 6.52}
{"compound": "CCCN(CC#CC(=O)Nc1ccc2ncc(C#N)c(Nc3cccc(Br)c3)c2c1)CCC", "pIC50": 6.43}
{"compound": "COCCOCC#CC(=O)Nc1ccc2ncc(C#N)c(Nc3cccc(Br)c3)c2c1", "pIC50": 6.35}
{"compound": "CC#CC(=O)Nc1cc2c(Nc3cccc(Br)c3)c(C#N)cnc2cc1OC", "pIC50": 5.67}
{"compound": "COc1cc2ncc(C#N)c(Nc3cccc(Br)c3)c2cc1NC(=O)C#CCN(C)C", "pIC50": 6.74}
{"compound": "COc1cc(NC(=O)/C=C/CN(C)C)cc2c(Nc3cccc(Br)c3)c(C#N)cnc12", "pIC50": 5.03}
{"compound": "C=C(CN(C)C)C(=O)Nc1cc2c(Nc3ccc(F)c(Cl)c3)c(C#N)cnc2cc1OCC", "pIC50": 5.92}
{"compound": "COC[C@@H]1CCCN1CC#CC(=O)Nc1ccc2ncc(C#N)c(Nc3cccc(Br)c3)c2c1", "pIC50": 5.91}
{"compound": "COc1cc2ncc(C#N)c(Nc3cccc(Br)c3)c2cc1NC(=O)/C=C/CN(C)C", "pIC50": 5.25}
{"compound": "C=CC(=O)Nc1ccc2ncc(C#N)c(Nc3cccc(Br)c3)c2c1", "pIC50": 5.79}
{"compound": "CC#CC(=O)Nc1ccc2ncc(C#N)c(Nc3cccc(Br)c3)c2c1", "pIC50": 5.41}
{"compound": "CN(C)C/C=C/C(=O)Nc1ccc2ncc(C#N)c(Nc3cccc(Br)c3)c2c1", "pIC50": 5.38}
{"compound": "CN(C)C/C=C/C(=O)Nc1ccc2ncc(C#N)c(Nc3ccc(F)c(Cl)c3)c2c1", "pIC50": 5.71}
{"compound": "C=CC(=O)Nc1cc2c(Nc3cccc(Br)c3)c(C#N)cnc2cc1OC", "pIC50": 5.33}
{"compound": "COCC#CC(=O)Nc1cc2c(Nc3cccc(Br)c3)c(C#N)cnc2cc1OC", "pIC50": 6.42}
{"test_system": "SW-620", "assay": "Concentration required to inhibit growth of human carcinoma colon (SW620) cell line", "format": "functional, cell-based", "details": "not given"}
{"compound": "CC(C)N(CC#CC(=O)Nc1ccc2ncc(C#N)c(Nc3cccc(Br)c3)c2c1)C(C)C", "pIC50": 6.60}
{"compound": "COCC#CC(=O)Nc1ccc2ncc(C#N)c(Nc3cccc(Br)c3)c2c1", "pIC50": 6.28}
{"compound": "CCCN(CC#CC(=O)Nc1ccc2ncc(C#N)c(Nc3cccc(Br)c3)c2c1)CCC", "pIC50": 6.40}
{"compound": "COCCOCC#CC(=O)Nc1ccc2ncc(C#N)c(Nc3cccc(Br)c3)c2c1", "pIC50": 6.47}
{"compound": "CC#CC(=O)Nc1cc2c(Nc3cccc(Br)c3)c(C#N)cnc2cc1OC", "pIC50": 5.12}
{"compound": "COc1cc2ncc(C#N)c(Nc3cccc(Br)c3)c2cc1NC(=O)C#CCN(C)C", "pIC50": 6.52}
{"compound": "COc1cc(NC(=O)/C=C/CN(C)C)cc2c(Nc3cccc(Br)c3)c(C#N)cnc12", "pIC50": 5.05}
{"compound": "C=C(CN(C)C)C(=O)Nc1cc2c(Nc3ccc(F)c(Cl)c3)c(C#N)cnc2cc1OCC", "pIC50": 6.49}
{"compound": "COC[C@@H]1CCCN1CC#CC(=O)Nc1ccc2ncc(C#N)c(Nc3cccc(Br)c3)c2c1", "pIC50": 5.38}
{"compound": "COc1cc2ncc(C#N)c(Nc3cccc(Br)c3)c2cc1NC(=O)/C=C/CN(C)C", "pIC50": 5.93}
{"compound": "C=CC(=O)Nc1ccc2ncc(C#N)c(Nc3cccc(Br)c3)c2c1", "pIC50": 5.47}
{"compound": "CC#CC(=O)Nc1ccc2ncc(C#N)c(Nc3cccc(Br)c3)c2c1", "pIC50": 4.91}
{"compound": "CN(C)C/C=C/C(=O)Nc1ccc2ncc(C#N)c(Nc3cccc(Br)c3)c2c1", "pIC50": 5.26}
{"compound": "CN(C)C/C=C/C(=O)Nc1ccc2ncc(C#N)c(Nc3ccc(F)c(Cl)c3)c2c1", "pIC50": 6.06}
{"compound": "C=CC(=O)Nc1cc2c(Nc3cccc(Br)c3)c(C#N)cnc2cc1OC", "pIC50": 5.73}
{"compound": "COCC#CC(=O)Nc1cc2c(Nc3cccc(Br)c3)c(C#N)cnc2cc1OC", "pIC50": 5.75}
{"test_system": "not listed separately", "assay": "Concentration required to inhibit growth of human carcinoma breast (SKBR3) cell line", "format": "functional", "details": "SK-BR-3", "summary_of_the_method": "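Cell growth inhibition measured from dose–response curves at five concentrations. […] Reported values average at least two determinations.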"}
{"compound": "CC(C)N(CC#CC(=O)Nc1ccc2ncc(C#N)c(Nc3cccc(Br)c3)c2c1)C(C)C", "pIC50": 7.40}
{"compound": "COCC#CC(=O)Nc1ccc2ncc(C#N)c(Nc3cccc(Br)c3)c2c1", "pIC50": 6.46}
{"compound": "CCCN(CC#CC(=O)Nc1ccc2ncc(C#N)c(Nc3cccc(Br)c3)c2c1)CCC", "pIC50": 7.10}
{"compound": "COCCOCC#CC(=O)Nc1ccc2ncc(C#N)c(Nc3cccc(Br)c3)c2c1", "pIC50": 6.41}
{"compound": "CC#CC(=O)Nc1cc2c(Nc3cccc(Br)c3)c(C#N)cnc2cc1OC", "pIC50": 5.08}
{"compound": "COc1cc2ncc(C#N)c(Nc3cccc(Br)c3)c2cc1NC(=O)C#CCN(C)C", "pIC50": 6.92}
{"compound": "COc1cc(NC(=O)/C=C/CN(C)C)cc2c(Nc3cccc(Br)c3)c(C#N)cnc12", "pIC50": 5.60}
{"compound": "C=C(CN(C)C)C(=O)Nc1cc2c(Nc3ccc(F)c(Cl)c3)c(C#N)cnc2cc1OCC", "pIC50": 7.05}
{"compound": "COC[C@@H]1CCCN1CC#CC(=O)Nc1ccc2ncc(C#N)c(Nc3cccc(Br)c3)c2c1", "pIC50": 6.27}
{"compound": "COc1cc2ncc(C#N)c(Nc3cccc(Br)c3)c2cc1NC(=O)/C=C/CN(C)C", "pIC50": 7.52}
{"compound": "C=CC(=O)Nc1ccc2ncc(C#N)c(Nc3cccc(Br)c3)c2c1", "pIC50": 6.36}
{"compound": "CC#CC(=O)Nc1ccc2ncc(C#N)c(Nc3cccc(Br)c3)c2c1", "pIC50": 5.26}
{"compound": "CN(C)C/C=C/C(=O)Nc1ccc2ncc(C#N)c(Nc3cccc(Br)c3)c2c1", "pIC50": 6.74}
{"compound": "CN(C)C/C=C/C(=O)Nc1ccc2ncc(C#N)c(Nc3ccc(F)c(Cl)c3)c2c1", "pIC50": 7.30}
{"compound": "C=CC(=O)Nc1cc2c(Nc3cccc(Br)c3)c(C#N)cnc2cc1OC", "pIC50": 6.92}
{"compound": "COCC#CC(=O)Nc1cc2c(Nc3cccc(Br)c3)c(C#N)cnc2cc1OC", "pIC50": 6.54}
{"target": "Epidermal growth factor receptor (Homo sapiens, UniProt P00533)", "sequence (P00533 whole entry)": "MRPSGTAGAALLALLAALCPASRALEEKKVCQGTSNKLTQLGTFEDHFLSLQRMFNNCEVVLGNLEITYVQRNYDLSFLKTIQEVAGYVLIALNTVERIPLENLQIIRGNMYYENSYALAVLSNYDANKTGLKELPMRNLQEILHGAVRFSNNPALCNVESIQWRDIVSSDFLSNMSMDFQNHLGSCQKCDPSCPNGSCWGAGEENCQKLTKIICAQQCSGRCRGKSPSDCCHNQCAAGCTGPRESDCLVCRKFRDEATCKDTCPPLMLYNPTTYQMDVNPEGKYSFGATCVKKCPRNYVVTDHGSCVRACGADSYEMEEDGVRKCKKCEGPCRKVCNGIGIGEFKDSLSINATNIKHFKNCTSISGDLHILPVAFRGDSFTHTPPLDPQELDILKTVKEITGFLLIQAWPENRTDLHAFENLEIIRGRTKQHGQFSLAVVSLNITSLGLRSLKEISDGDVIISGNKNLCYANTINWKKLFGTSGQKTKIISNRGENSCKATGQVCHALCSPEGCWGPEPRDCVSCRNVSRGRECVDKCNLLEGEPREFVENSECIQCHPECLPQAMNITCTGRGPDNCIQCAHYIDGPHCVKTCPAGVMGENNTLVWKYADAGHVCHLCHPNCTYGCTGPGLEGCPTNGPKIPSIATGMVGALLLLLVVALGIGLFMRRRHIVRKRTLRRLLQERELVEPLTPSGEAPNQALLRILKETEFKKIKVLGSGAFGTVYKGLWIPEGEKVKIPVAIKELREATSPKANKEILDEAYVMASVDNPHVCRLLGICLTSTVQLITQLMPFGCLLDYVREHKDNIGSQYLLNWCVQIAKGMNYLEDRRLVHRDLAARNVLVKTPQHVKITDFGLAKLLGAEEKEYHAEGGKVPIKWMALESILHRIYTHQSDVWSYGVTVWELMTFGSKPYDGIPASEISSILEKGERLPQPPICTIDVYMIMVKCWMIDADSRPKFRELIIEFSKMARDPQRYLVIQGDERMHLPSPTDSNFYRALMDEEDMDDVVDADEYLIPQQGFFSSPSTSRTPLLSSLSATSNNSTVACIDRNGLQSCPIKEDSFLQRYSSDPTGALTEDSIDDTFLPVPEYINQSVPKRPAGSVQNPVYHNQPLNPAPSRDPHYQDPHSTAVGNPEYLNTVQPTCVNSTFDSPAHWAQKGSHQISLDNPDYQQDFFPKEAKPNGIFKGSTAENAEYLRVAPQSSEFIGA", "details": "not given"}
{"compound": "COCC#CC(=O)Nc1ccc2ncc(C#N)c(Nc3cccc(Br)c3)c2c1", "pIC50": 6.02}
{"compound": "CCCN(CC#CC(=O)Nc1ccc2ncc(C#N)c(Nc3cccc(Br)c3)c2c1)CCC", "pIC50": 6.89}
{"compound": "COCCOCC#CC(=O)Nc1ccc2ncc(C#N)c(Nc3cccc(Br)c3)c2c1", "pIC50": 6.03}
{"compound": "CC#CC(=O)Nc1cc2c(Nc3cccc(Br)c3)c(C#N)cnc2cc1OC", "pIC50": 6.04}
{"compound": "COc1cc2ncc(C#N)c(Nc3cccc(Br)c3)c2cc1NC(=O)C#CCN(C)C", "pIC50": 7.05}
{"compound": "COc1cc(NC(=O)/C=C/CN(C)C)cc2c(Nc3cccc(Br)c3)c(C#N)cnc12", "pIC50": 5.54}
{"compound": "C=C(CN(C)C)C(=O)Nc1cc2c(Nc3ccc(F)c(Cl)c3)c(C#N)cnc2cc1OCC", "pIC50": 6.25}
{"compound": "COC[C@@H]1CCCN1CC#CC(=O)Nc1ccc2ncc(C#N)c(Nc3cccc(Br)c3)c2c1", "pIC50": 6.82}
{"compound": "COc1cc2ncc(C#N)c(Nc3cccc(Br)c3)c2cc1NC(=O)/C=C/CN(C)C", "pIC50": 6.10}
{"compound": "C=CC(=O)Nc1ccc2ncc(C#N)c(Nc3cccc(Br)c3)c2c1", "pIC50": 6.23}
{"compound": "CC#CC(=O)Nc1ccc2ncc(C#N)c(Nc3cccc(Br)c3)c2c1", "pIC50": 6.03}
{"compound": "CN(C)C/C=C/C(=O)Nc1ccc2ncc(C#N)c(Nc3cccc(Br)c3)c2c1", "pIC50": 6.51}
{"compound": "CN(C)C/C=C/C(=O)Nc1ccc2ncc(C#N)c(Nc3ccc(F)c(Cl)c3)c2c1", "pIC50": 6.19}
{"compound": "COCC#CC(=O)Nc1cc2c(Nc3cccc(Br)c3)c(C#N)cnc2cc1OC", "pIC50": 6.10}
